Screens as filed in PubChem BioAssay.
Kir21 block: blocks the mouse Kir2.1 inward-rectifier potassium channel; P35561; HEK293-Kir2.1, FluxOR thallium flux fluorescence; stronger effect = lower value; B-score at 10 µM; hit rate 0.85% among 310,000; AID 1672;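 active = fluorescence ratio B-score at or below minus 3 SD of library scores, with starting-brightness B-score within 2 SD, cut at about -4.2 in these data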;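 also: channel flux triggered by added potassium and thallium sulfate stimulus; B-score of peak minus minimum fluorescence over baseline after thallium stimulus; more negative B-score means stronger Kir2.1 block with less thallium influx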
Target sequence (P35561 whole entry, looked up): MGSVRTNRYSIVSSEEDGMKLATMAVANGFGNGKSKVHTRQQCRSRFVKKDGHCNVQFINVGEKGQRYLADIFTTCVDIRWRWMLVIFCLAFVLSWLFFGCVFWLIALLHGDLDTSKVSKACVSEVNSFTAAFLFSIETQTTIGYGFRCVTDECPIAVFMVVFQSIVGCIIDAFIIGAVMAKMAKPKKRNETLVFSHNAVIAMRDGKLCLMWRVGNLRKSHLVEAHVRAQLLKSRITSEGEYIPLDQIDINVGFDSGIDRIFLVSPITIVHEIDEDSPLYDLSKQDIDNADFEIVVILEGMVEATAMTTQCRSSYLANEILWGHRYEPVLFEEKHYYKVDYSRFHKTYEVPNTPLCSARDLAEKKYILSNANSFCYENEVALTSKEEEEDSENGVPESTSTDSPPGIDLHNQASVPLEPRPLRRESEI
RGS4 block: inhibitors of human RGS4 | B-score at 10 µM | HEK293 M3R/RGS4 inducible, Fluo-4 calcium flux; stronger effect = higher value; triggered by carbachol at its EC20 | P49798 | hit rate 0.45% among 310,000;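 active = B-score, a plate-corrected calcium signal, over three deviations above library mean, with baseline fluorescence within five deviations of library mean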;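 also: RGS4 expression induced by doxycycline in cells with stable M3 receptor; B-score is computed from the integrated fluorescence ratio over baseline after carbachol; higher B-score means a larger calcium signal and so more RGS4 inhibition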
Target sequence (P49798 whole entry, looked up): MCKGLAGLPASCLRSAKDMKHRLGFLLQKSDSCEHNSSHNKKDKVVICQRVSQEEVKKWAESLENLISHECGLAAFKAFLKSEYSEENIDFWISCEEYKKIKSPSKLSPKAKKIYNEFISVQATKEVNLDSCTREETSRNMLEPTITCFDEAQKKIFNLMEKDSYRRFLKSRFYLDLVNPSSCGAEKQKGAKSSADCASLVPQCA
MrgX1 agonist: human MrgX1 receptor agonism, primary screen; Q96LB2; MrgX1-HEK293 cells, Fluo-4 calcium fluorescence, agonist mode; stronger effect = higher value; hit rate 0.44% among 310,000; B-score at 10 µM;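 active = calcium response B-score plate-corrected fluorescence ratio at least 3 library SD, with starting fluorescence B-score inside 5 SD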
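Material – MrgX1-expressing HEK293 cells · Input – 15,000 cells seeded per well · Dosing – compound as first of three additions · Times – overnight seeding, then 1 h dark dye loading · Measured by – kinetic Fluo-4 NW fluorescence of intracellular calcium · Read-out – B-scored fluorescence response ratio · Benchmarks – positive and negative control wells on each plate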
MrgX1 allo act: allosterically activates human MrgX1 receptor signaling | MrgX1-HEK293, Fluo-4 calcium flux, FDSS; stronger effect = higher value | Q96LB2 | AID 588675 | hit rate 0.63% among 310,000 | B-score at 10 µM;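 active = plate-corrected calcium response at least 3 library SD above typical, normal starting fluorescence, not activating the receptor alone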;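 also: compound read alongside a low EC10 to EC30 dose of BAM8-22 agonist; peak minus trough fluorescence over baseline measured at the second addition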
RGS4 act: potentiators or activators of RGS4; HEK293 M3R/inducible RGS4, carbachol calcium flux Fluo4; stronger effect = lower value; B-score at 10 µM; hit rate 0.92% among 310,000;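 active = B-score of the integrated calcium signal more than 4 SD below the library mean, with starting fluorescence not abnormally high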;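 also: negative B-score means reduced calcium response which marks RGS4 activation or potentiation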
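Material: Inducible-RGS4 HEK293 cells carrying M3 receptor; also added: carbachol at ECmax as muscarinic agonist stimulus; incubation: compound preincubation 20 min at room temperature before agonist; signal: Fluo4-AM (2 µM) calcium-flux fluorescence, kinetic read; measure: integrated calcium ratio converted to B score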
MrgX1 antag: human MrgX1 receptor antagonism, primary screen; B-score at 10 µM; MRGX1-HEK293 calcium flux, Fluo-4, BAM8-22 antagonism; stronger effect = lower value; AID 588676; hit rate 1.3% among 310,000; Q96LB2;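 active = calcium-response B-score plate-corrected more than 3 library SD below zero, starting fluorescence within 5 deviations, no agonist response on first addition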;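 also: peak minus trough fluorescence over baseline after final BAM8-22 challenge near maximal dose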
* hit, by the source's call; i = inactive; . = no result given. Sampled rows, rich in hits. Any-hit rate of the full collection: about 4.1%.

SMILES	Kir21 block	RGS4 block	MrgX1 agonist	MrgX1 allo act	RGS4 act	MrgX1 antag
O=C1c2cccc(OCc3ccc(F)cc3)c2CCN1Cc1ccccc1	-0.71	i	i	i	i	i
CC(=O)c1c(C)[nH]c(C(=O)NCc2ccccc2Cl)c1C	-0.13	i	i	i	i	i
N#C/C(=C\c1cccs1)C(=O)Nc1nccs1	-0.47	i	44*	i	i	i
O=S(CCc1ccncc1)Cc1ccccc1 (centres undefined)	-0.07	i	i	i	i	i
Cc1ccc(-c2nn(-c3cc(N4CCNCC4)ccc3[N+](=O)[O-])c(=O)c3ccccc23)cc1	-4.2*	i	i	i	i	i
CCn1c(COc2cccc(OC)c2)nnc1SCC(=O)Nc1ccccc1C(=O)OC	-3.5	i	i	i	i	i
CCC(OC(=O)c1nsc(Cl)c1Cl)C(=O)NCc1ccco1 (centres undefined)	0.71	i	i	i	i	i
CCOc1cccc(CNc2ccc(O)cc2)c1OCc1ccccc1Cl	-0.12	i	29*	i	i	i
CC(C[N+](C)(C)C)OC(=O)C1(c2ccccc2)CCCC1 (centres undefined)	1.6	i	i	i	-10*	i
COC(=O)CNC(=O)CN1C(=O)N(c2ccccc2)C(N(O)C(=O)Nc2ccccc2)C1(C)C (centres undefined)	.	.	i	i	.	i
COc1cccc(CC(=O)OC(C)C(=O)Nc2ncc(Cl)cc2Cl)c1 (centres undefined)	-4.5*	i	i	i	i	i
O=C(Cn1ncc2c3ccccc3n(Cc3ccccc3F)c2c1=O)NC1CC1	-0.03	i	i	i	i	i
Cc1ccc(-n2cc(-c3ccc([N+](=O)[O-])cc3)[nH]c2=S)c(C)c1	0.03	i	i	9.7*	i	i
COc1cccc(C2(O)CCN(C(=O)C3CC3)CC2)c1	0.98	i	i	i	i	i
O=C(NCC(c1cccnc1)N1CCN(c2ccc(F)cc2)CC1)c1ccccc1 (centres undefined)	0.89	i	i	i	i	i
O=C(c1cccc(OC2CCN(C3CCCC3)CC2)c1)N1CCCCCCC1	0.02	i	i	i	i	i
COc1ccccc1NC(=O)c1nnn(Cc2ccccc2)c1NC(=O)C(F)(F)F	0.98	i	i	i	i	i
CN(Cc1ccccc1F)c1nc(-c2cccnc2)nc2ccccc12	-2.4	i	i	i	-14*	i
Cn1nnnc1SCC(=O)N1CCN(C(=O)c2ccco2)CC1	0.44	i	i	i	i	i
Cc1occc1-c1nnc(SCC(=O)Nc2nccs2)n1Cc1ccco1	-0.42	i	i	i	i	i
O=C(NN=C1CCCC1)c1ccc(Cl)cc1	-0.15	i	i	i	i	i
CCNC(=O)CSc1nc2sccc2c(=O)n1-c1ccccc1	0.5	i	i	i	i	i
CC(C)(C)NCCOCCOc1ccc(Cl)cc1C(C)(C)C	-1	i	i	i	i	i
C=CCOC(=O)C1=C(C)NC(SCC(N)=O)=C(C#N)C1c1ccc(C)cc1 (centres undefined)	-1.8	i	i	i	i	i
COc1ccccc1CNC(=S)Nc1ccc(F)cc1	-4.7*	i	i	i	i	i
SMILES	Kir21 block	RGS4 block	MrgX1 agonist	MrgX1 allo act	RGS4 act	MrgX1 antag
COc1ccc(C(C)=O)cc1CSc1nnnn1-c1ccc(O)cc1	-1.4	i	i	i	i	i
Cc1ccc(-c2nc3ccccc3[nH]2)cc1NC(=S)NC(=O)c1ccccc1Br	0.44	i	i	i	-7.1*	i
Cc1ccc(C23CC4CC(CC(CN)(C4)C2)C3)cc1	-5.9*	i	.	.	i	.
CCN(CC)S(=O)(=O)c1ccc(-c2nnc(SCC(=O)Nc3cc(OC)cc(OC)c3)o2)cc1	-0.93	i	i	i	i	-4.6*
Cc1ccc(CNS(=O)(=O)c2ccc3c(c2)n(C)c(=O)n3C)cc1	0.37	i	i	i	i	i
COc1ccc(N2C(=O)C(F)(F)C2c2cccc(F)c2)cc1 (centres undefined)	0.17	i	i	i	i	i
COC(=O)c1sc(S(=O)(=O)NCc2ccccc2)c(C(=O)OC)c1C	-5.2*	i	i	i	i	i
CCOCCCNc1nc2c(C)cccn2c(=O)c1/C=C1\SC(=S)N(C(C)CC)C1=O (centres undefined)	-0.18	i	i	i	i	-15*
CC1CCN(C(=S)NC(=O)c2cccc([N+](=O)[O-])c2)CC1	2	i	i	i	i	i
CCOc1ccc(Nc2cc(C)nc3ccc(C)cc23)cc1	-1.9	i	i	i	i	i
CCOC(=O)N1CCN(c2ccccc2OC)CC1	0.1	i	i	i	i	i
O=C(CCN1CCN(c2ccccc2F)CC1)Nc1ccccc1F	-1.2	i	i	i	i	i
CCOC(=O)c1sc(N)c(C#N)c1COC(=O)CNC(=O)c1cc(OC)c(OC)c(OC)c1	-1.6	i	i	i	i	-6.6*
Cc1ccc(Oc2ncccc2/C=N/OCc2ccc(Cl)c(Cl)c2)cc1	-1.3	i	i	8.6*	i	i
Cc1c(C(=O)N/N=C/c2ccoc2)cccc1[N+](=O)[O-]	-1.1	i	i	i	i	i
COc1ccc(N=C2S/C(=C\c3ccc(C)o3)C(=O)N2CC(C)C)cc1	0.39	i	i	i	i	i
Cc1ccc(C(C)C)c(OCCNCc2ccccc2)c1	-8.8*	i	i	i	i	i
CCCCCCCCC/C(=N\O)c1ccccn1	-2.2	i	i	i	-10*	i
Cc1ccccc1OCC(O)CNC1CCC(NCC(O)COc2ccccc2C)CC1 (centres undefined)	-5.5*	i	i	i	i	i
O=C(COc1ccc(F)cc1)NCC1CCCO1 (centres undefined)	0.94	i	i	i	i	i
CCOC(=O)c1ccc(NC(=O)COc2ccc(CNC3CCCCC3)cc2OC)cc1	-1.1	i	i	i	-7.5*	i
